Rows were chosen to be rich in hits. Some 1.1% of all compounds tested hit in one or more screens of this group.
Arr AP2 block = blocks beta-arrestin peptide binding to AP2 adaptin; FITC-arrestin peptide / GST-AP2 beads, flow cytometry; AP2 beta2 appendage carries R879A mutation; inhibition, % at 10 µM; 340,000 compounds, 0.31% hits;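 active means inhibition above a set limit, near 3 SD of compounds lacking own fluorescence, cut at about 54% in these data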;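 further: plate controls were DMSO wells for no effect and 5 µM unlabelled arrestin peptide for full effect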
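Material – AP2 appendage R879A on GSH beads · Buffer or medium – PBS with 0.05% Tween 20 and 0.1% BSA · Probe or stimulus – fluorescein-tagged arrestin peptide at 50 nM final · Incubation – compound with beads 12 min RT, then probe 1 h RT · Detection – high-throughput flow cytometry of beads, ex 488, em 535 nm · Evaluation – percent response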
GSH bead fluor = compound fluoresces at 488/530 nm on GSH beads | AID 1776 | fluorescence (KMESF) at 10 µM | GSH beads flow cytometry, compound fluorescence 488/530 nm; hits give high values | 190,000 compounds, 0.25% hits; in the data active means fluorescence above about 89;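 further: glutathione beads carrying GST-tagged Bcl family fusion proteins plus one bare bead set; values are compound well signal with DMSO vehicle wells as background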
DSG3 Ab inh = inhibitors of pemphigus antibody binding to human desmoglein-3; P32926; DSG3-coupled beads, scFv-anti-DSG3-GFP binding, flow cytometry; hits give low values; binding (percent of control), % at 10 µM; 310,000 compounds, 0.48% hits; AID 588358;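 active means binding more than 3 SD below its plate's average and above zero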;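 further: hits lower antibody fragment binding to DSG3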
Target sequence (P32926 whole entry, looked up, the tested form may be a part): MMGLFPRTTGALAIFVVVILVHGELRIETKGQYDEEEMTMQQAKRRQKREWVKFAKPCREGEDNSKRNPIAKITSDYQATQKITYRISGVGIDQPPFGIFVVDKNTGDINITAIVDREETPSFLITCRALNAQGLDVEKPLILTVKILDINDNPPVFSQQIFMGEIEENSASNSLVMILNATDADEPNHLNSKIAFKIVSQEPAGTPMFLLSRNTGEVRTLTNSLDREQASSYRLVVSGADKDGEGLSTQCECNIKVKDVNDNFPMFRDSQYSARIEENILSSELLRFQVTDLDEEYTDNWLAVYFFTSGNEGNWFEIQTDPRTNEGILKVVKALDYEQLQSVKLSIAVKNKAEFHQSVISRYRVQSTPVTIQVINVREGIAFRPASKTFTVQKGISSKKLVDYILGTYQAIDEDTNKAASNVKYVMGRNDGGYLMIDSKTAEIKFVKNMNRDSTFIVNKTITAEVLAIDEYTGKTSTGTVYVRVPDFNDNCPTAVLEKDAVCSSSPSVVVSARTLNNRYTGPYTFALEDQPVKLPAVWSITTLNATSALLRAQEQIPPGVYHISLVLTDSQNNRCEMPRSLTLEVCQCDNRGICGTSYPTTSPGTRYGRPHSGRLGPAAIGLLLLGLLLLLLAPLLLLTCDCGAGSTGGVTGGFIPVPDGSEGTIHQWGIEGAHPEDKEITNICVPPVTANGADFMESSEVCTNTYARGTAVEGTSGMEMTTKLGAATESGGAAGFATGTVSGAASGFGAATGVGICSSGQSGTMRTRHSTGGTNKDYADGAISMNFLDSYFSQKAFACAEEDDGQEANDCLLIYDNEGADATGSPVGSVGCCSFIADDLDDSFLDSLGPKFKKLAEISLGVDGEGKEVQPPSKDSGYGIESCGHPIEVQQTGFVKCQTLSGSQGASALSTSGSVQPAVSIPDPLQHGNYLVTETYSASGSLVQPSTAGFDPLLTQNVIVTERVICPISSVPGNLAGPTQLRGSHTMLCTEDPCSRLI
Avidin fluor = avidin bead compound fluorescence profile | Avidin beads, compound fluorescence 488/530 nm, flow cytometry; hits give high values | fluorescence (KMESF) at 10 µM | 220,000 compounds, 0.38% hits | AID 1775; in the data active means fluorescence above about 47
* = called active by the depositor; ? = inconclusive; · = no result shown.

SMILES	Arr AP2 block	GSH bead fluor	DSG3 Ab inh	Avidin fluor
COC(=O)c1c(NC(=O)CSc2nnc(-c3ccco3)n2Cc2ccccc2)sc(C)c1C	-9	268*	·	8
O=C(O)c1cn(-c2ccc(F)cc2)c2cc(Cl)c(F)cc2c1=O	0	·	116	·
CCn1c(SCC(=O)Nc2ccc(OC)cc2)nc2nc3c(cc2c1=O)COC(C)(C)C3	-4	·	94	6
CCCCN(C)C(=O)C1CCN(CCCc2ccccc2)CC1	3	15	103	291*
Cc1cccc(C(=O)Oc2ccc(/C=N/NC(=O)c3ccc(O)cc3)cc2)c1	34	·	101	·
COc1cc(C(=O)Nc2ccc3c(c2)C(=O)c2ccccc2C3=O)cc(OC)c1OC	4	9	105	10
COc1ccc(S(=O)(=O)N2CCCCC2)cc1NC(=O)CCNC(=O)c1ccc(Cl)cc1	1	·	50*	·
COc1ccc(C2Nc3ccccc3C(=O)N2Cc2ccco2)cc1COc1ccc(NC(C)=O)cc1 (stereo not given)	7	12	37*	34
C=CCNC(=O)c1onc(CSc2ccncc2)c1C(=O)NCC=C	3	·	106	9
COc1ccc(CC(=O)NCCS(=O)(=O)N2CCN(c3ccccc3)CC2)cc1	15	·	119	·
CC(=O)c1cccc(NC(=O)COC(=O)CCNS(=O)(=O)c2ccccc2)c1	14	·	122	·
CCC(=O)N1CCN(c2ccc(NC(=O)c3ccc4c(c3)OCCO4)cc2)CC1	7	11	76*	3
CCN(CC)C(=O)[C@H]1CC(CC(=O)NCCCn2ccnc2)C(=O)N2CCc3c([nH]c4ccccc34)[C@]12C (stereo not given in full)	7	·	99	·
CCN(CC)CCNC(=O)c1ccc(NC(=O)Cc2cccc3ccccc23)cc1	-7	·	·	·
O=C(Cn1cnc2ccccc2c1=O)Nc1nc2ccccc2s1	-6	11	65*	20
O=C(COc1cccnc1[N+](=O)[O-])Nc1cc(S(=O)(=O)N2CCCCC2)ccc1Cl	22	·	85*	7
CCC(Sc1nc(N)c(NC(=O)c2ccco2)c(=O)[nH]1)C(=O)O (stereo not given)	-1	·	104	·
O=C(NCCOc1ccccc1)[C@@H]1CCCN1C(=O)c1cccs1	-11	·	94	·
Cn1c(CC(=O)Nc2ccc(Cl)cc2)nnc1SCC(=O)N1CCOCC1	-7	·	104	·
CCc1nnc(NC(=O)CSc2nc(-c3ccccc3)cc(-c3ccc(OC)cc3)c2C#N)s1	-6	18	100	14
CCCc1cc(=O)[nH]c(SCC(=O)c2c(C)[nH]c3ccccc23)n1	1	·	95	7
COc1ccc(C(=O)Oc2ccc(/C=N/NC(=O)c3ccccc3OC)cc2[N+](=O)[O-])cc1	4	15	-5.1*	28
CN(C(=O)COC(=O)Cc1c[nH]c2ccccc12)c1c(N)n(Cc2ccccc2)c(=O)[nH]c1=O	-3	·	101	·
O=S(=O)(c1ccc(OCc2ccc(Br)cc2)cc1)N1CCOCC1	3	·	99	·
CCN(CC)S(=O)(=O)c1cccc(NC(=O)COC(=O)c2ccc(Br)o2)c1	28	255*	103	4
SMILES	Arr AP2 block	GSH bead fluor	DSG3 Ab inh	Avidin fluor
COc1ccccc1Oc1coc2c(CN(C)C)c(O)ccc2c1=O	2	9	98	18
COc1ccc(C(=O)OCCN2CCOCC2)cc1	26	96*	104	5
Cc1ccc(-c2ccc(CCC(=O)O)n2Cc2ccco2)cc1	24	13	73	49*
Cc1cc(=O)oc2cc(OCc3ccc(C(=O)OCC(=O)NC4CCS(=O)(=O)C4)cc3)ccc12 (stereo not given)	26	·	70*	6
COc1ccc(NC(=S)N/N=C2/CCCc3c(C)cc(C)cc32)cc1	12	24	-6.5*	12
C=CCN(Cc1cc(OC)ccc1OC)C(=O)c1cc2ccc(OC)cc2[nH]1	-12	·	89	·
COc1ccc(C(=O)Nc2cccnc2Sc2ccc(Cl)cc2)cc1	-4	·	80*	7
COCCn1c(SCC(=O)Nc2ccc(NC(C)=O)cc2)nc2ccccc2c1=O	-2	·	?	·
COc1ccc(C[C@H]2c3cc(O)c(OC)cc3CC[N+]2(C)[O-])cc1O (stereo not given in full)	-2	·	99	11
COc1ccc(C(=O)Nc2cc3c4c(c2)C(C)C(=O)N4CCC3)cc1 (stereo not given)	0	·	99	·
CC(=O)Nc1ccc(S(=O)(=O)N2CCOCC2)cc1	-8	140*	107	4
Cc1cc(=O)oc2cc(OCC(=O)OCC(=O)Nc3ccccc3Br)ccc12	1	·	71*	6
CC(C)C1N=C2c3ccccc3N=C(SCc3cc(=O)n4cc(Cl)ccc4n3)N2C1=O (stereo not given)	20	25	78*	8
O=C1c2ccccc2C(=O)N1CCc1nc2ccccc2c(=O)n1CCCn1ccnc1	-1	272*	91	8
COc1cc2[nH]c(=O)n(CCCCCC(=O)NCCc3c[nH]c4ccccc34)c(=O)c2cc1OC	5	9	103	49*
Cc1cccc(C)c1N1CCc2cn[nH]c21	3	12	101	48*
Cc1ccccc1NC(=O)C1CCCN1C(=O)NC1CCCCC1 (stereo not given)	-4	263*	·	8
CCCCC(CC)C(=O)Nc1cc(C(=O)NCCC)ccc1N1CCC2(CC1)CC(c1ccccc1)=NO2 (stereo not given)	29	·	98	·
COc1ccc(-n2c(=O)c3ccccc3n(Cc3ccc(F)cc3)c2=O)cc1OC	5	20	101	104*
O=C(O)c1cccc(S(=O)(=O)Nc2ccccc2C(=O)NCCc2ccccc2)c1	4	·	17*	·
CNc1c(NC(=O)COc2ccc(Cl)cc2)c(=O)oc2ccccc12	1	·	?	·
O=C(COc1ccc(S(=O)(=O)N2CCCCC2)cc1)NCc1ccncc1	19	32	61*	16
CC1CCc2c(sc(NC(=O)/C=C/c3cccs3)c2C(=O)O)C1 (stereo not given)	4	·	59*	·
COc1cc(OC)c(OC)cc1NC(=O)CC1COc2ccccc2O1 (stereo not given)	1	17	·	8
CC1Sc2ccc(S(=O)(=O)N3CCC(C(=O)Nc4cccc(Cl)c4)CC3)cc2NC1=O (stereo not given)	23	·	·	·
SMILES	Arr AP2 block	GSH bead fluor	DSG3 Ab inh	Avidin fluor
Cc1cc(NC(=O)CN2C(=O)NC(C)(c3ccc(OC(F)F)cc3)C2=O)no1 (stereo not given)	-9	15	109	48*
O=C(COc1coc(CN2CCc3ccccc3C2)cc1=O)Nc1cccc(F)c1	-25	·	113	·
CC(=O)Nc1nonc1-c1nc2ccccc2n1CC1CC1	3	13	84	57*
CCOc1ccccc1O[C@H](c1ccccc1)[C@H]1CNCCO1	4	·	117	·
O=Cc1c(NC2CCCCC2)c2ccccc2[nH]c1=O	14	·	74*	·
CCOC(=O)c1cc(-c2nnc(-c3ccc(Cl)cc3)o2)c(C)nc1C	5	21	119	5
COc1ccc(CCNC(=O)CN(c2ccccc2OC)S(C)(=O)=O)cc1OC	5	263*	102	8
O=C1c2ccccc2C(=O)N1CCCn1ccnc1	32	·	91*	·
O=c1c(Cc2c(F)cccc2Cl)c(O)ccn1Cc1ccc(F)cc1	12	15	95	8
O=C(NCC1CCCCC1)c1cc(S(=O)(=O)N2CCOCC2)ccc1F	·	·	114	·
CCOc1ccc(NC(=O)c2cccc(S(=O)(=O)NCc3cccnc3)c2)cc1	·	·	99	·
CCCCN(Cc1cc2cc(OC)ccc2[nH]c1=O)C(=O)c1ccco1	6	11	111	5

High-throughput results deposited in PubChem BioAssay by NMMLSC.
